Reference: the EternaBench riboswitch data

Tested on: MS2 coat protein
Test: apparent Kd, MS2 coat protein; higher = weaker binding; RNA-MaP array; FMN 200 µM where present
Procedure, shortened: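 Each design was made on Illumina sequencing-chip clusters by stalled E. coli RNA polymerase and titrated with SNAP-549-labelled MS2 coat protein from 0.7 or 1.5 nM, doubling to 3 µM, in the absence and then the presence of constant ligand. The buffer was 100 mM Tris-HCl pH 7.5, 80 mM KCl, 4 mM MgCl2, BSA, DTT, yeast tRNA and Tween-20. The apparent Kd is the median of filtered per-cluster fits of binding curves, with green signal normalised to red-channel RNA signal and control-cluster median Fmax.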

[1] = designed as: OFF switch for flavin mononucleotide, no ligand
[2] = ligand present: flavin mononucleotide, designed as: OFF switch for flavin mononucleotide
[3] = designed as: ON switch for flavin mononucleotide, no ligand
[4] = ligand present: flavin mononucleotide, designed as: ON switch for flavin mononucleotide

Sequence | apparent Kd [1] | apparent Kd [2] | apparent Kd [3] | apparent Kd [4]
CGACACAUGAGGGUCUCCCAUGACAUGAGGAUCACCCAUGUGCAGGAUAUACGUGUGAUGGUAUAGUAGAAGGGCACUCUAUGC | 368 nM | 392 nM | – | –
UGGUUGUGAGGAUAUACGUUUUUUAACUCUUGUUUUAUACUGUAGAAGGCACAUGAGGAUCACCCAUGUUACGU | 22.4 nM | 26 nM | – | –
AAGAAGGACGCAGGAUAUCCAGGACCUCCCGCAGGAGAAGGGCGAGACAUGAGGAUCACCCAUACAUGAGGAUCACCCAUGUAA | 20.4 nM | 22.3 nM | – | –
GACAGUGCAAUAAUAAUAAGAUCUACAUGAGGAUCACCCAUGUAGGAUAUCGUCAGGAAUACUGACGAGAAGGACAUAGCACUG | 13.1 nM | 15 nM | – | –
AAGAUCGGAGGAUAUGAAAGGCGUUACAUGAGGAUCACCCAUGUCGGUUUCAUGUUCGUCUCAGAAGGCCGACUCC | 84.7 nM | 311 nM | – | –
GCCAUCGCAUGAGGAUAUGCUCCCGUUUCGGGAGCAGAAGGCAUGUCAUAAGACAUGAGGAUCACCCAUGUAGCUAAGAUGGCA | – | – | 310 nM | 12.1 nM
GGUACCAUCACAGGAUAUGCAAUCCUUUGGGUUGCAGAAGGGUGUAACAUGAGGAUCACCCAUGUGGUGCCAGGGCGUGAGCCC | – | – | 423 nM | 44.5 nM
ACCUCACAUGAGGAUCACCCAUGUCAGGAUAUCUGAUGUAGUCGCGUUCCCGACGCUAAGAGAAGGGACGUUGA | 40.4 nM | 35.1 nM | – | –
CUUUGGAUGUCAGGAUAUUGAAUCAUGGAUGGUAUCUUACAGUCUUACAUGAGGAUCACCCAUGUCGAGAAGGGAUAUCAGCUC | 6.15 nM | 10.5 nM | – | –
AACAUGAGGAUCACCCAUGUCCCACCAGAAGGCUGGCGGCCACGGUAACGGCCGUGGCAAAUAACAGAGGAUAUGGUGAAUGCA | – | – | 66.3 nM | 17.9 nM
UUACGUCCCGUUUACAUGAGGAUCACCCAUGUCGAAAGAGCGUAGGAUAUGCUACCUAGUUGGUAGCAGAAGGAUGCAACGUCG | – | – | 25.2 nM | 37.5 nM
GGCAGCGGACAAGGAUAUAAGACGCAGACCAAAUUAGAAGGUGUCAUCUGGCAAUGCGAAAGCAGACAUGAGGAUCACCCAUGU | – | – | 68.8 nM | 61.7 nM
CAGUACUGAGGAUAUACAUGAGGAUCACCCAUGUAUCCAAGCUAGGAAACUAGCAAAUGUAGAAGGCAGUACUG | 34.1 nM | 519 nM | – | –
AAAUCAGCAGGAUAUGCGAUGUUGUGCUAGAUAGCGGGACCACAUGAGGAUCACCCAUGUAGAAGGGCUAGAUA | 51.4 nM | 18.9 nM | – | –
GGACGUCGCAUUAACAUGAGGAUCACCCAUGUCAAAGGACAUGAGGAUAUGGAUCCUAAUUGGAUCCAGAAGGCAUGGACGUCC | – | – | 485 nM | 35.8 nM
AUUUUAAUGUCAGGAUAUGUUAGUUUAUACAUAGUAGAAGGGAUAAUUAUACUCAUGUACAUGAGGAUCACCCAUGUUAAAUAA | – | – | 163 nM | 98.1 nM
CAGUACUGAGGAUAUACAUGAGGAUCACCCAUGUGUUCCAGCUAGGAAACUAGCAAAAGUAGAAGGCUGUACUG | 16.9 nM | 172 nM | – | –
AUCAGCUAGUCAGGAUAUACGUCACUGCGUCAGCAGUGUGGUAAGAUCACAUGAGGAUCACCCAUGUAGAAGGGACGAGCUGAU | 14.2 nM | 295 nM | – | –
AUCGGCCCGUAGAAGGGUGACAUGAGGAUCACCCAUGUGCCGCGUGCAUUUAUGCCUCCGCGGCCACAGGAUAUACGGAGUUGA | – | – | 61 nM | 50 nM
GGAUGACAAAGUCAUCCAAUACGAACAUGAGGAUCACCCAUGUAGGAUAUGCUAGUCAAAGACUAGCAGAAGGACAUGUGCCUU | 39.2 nM | 238 nM | – | –
AUGUACCGGUGAGGAUAUUUUUAAUAGAGCUUUAUGAUAUACAUGAGGAUCACCCAUGUUACUUUAAAGAAGGCAUCGGAUUAA | 19 nM | 14 nM | – | –
AUUUAAUUUAAUAAGAUCACAUGAGGAUCACCCAUGUUAUAAUAGGAUAUCAGCUCGUGUAGAGCUGAGAAGGAUUAUAACAUG | 66.3 nM | 35.1 nM | – | –
AUCAGCUCGUCAGGAUAUACGUCACUGCGUCAGCAGUGUGGUAAGAUCACAUGAGGAUCACCCAUGUAGAAGGGACGAGGUGAU | 14.9 nM | 265 nM | – | –
GGAUAGGACAGAGGAUAUACGUGCUAGAGAUACUAGCAAAAUUUCCUCACAUGAGGAUCACCCAUGUAGAAGGCUUUCCUAUCG | 6.3 nM | 37 nM | – | –
CGAUGUUAUGUCAGGAUAUGCGUUGCGAAAGCGAUGCAGAAGGGACAUGAGGAUCACCCAUGUCCUAACCAUCG | 12.3 nM | 22.6 nM | – | –
CGAUUACGAGGAUAUUAUGGCCUCGACAUGAGGAUCACCCAUGUACAAACAUGAAUACCUUGAGAAGGCGUAGAGC | 67.7 nM | 67.3 nM | – | –
GUGGCUGUUAGGCUUGCGCCGGCGACAGAAGGCCAACAUGAGGAUCACCCAUGUACAAAGACCAUGGAGGAUAUGUUGCCAGUG | – | – | 41.8 nM | 8.95 nM
CCAUGACCGUAAGCGAUUACCACAUGAGGAUCACCCAUGUACAGAAGGCGGACGUCAUUAUGAACCGAGGAUAUGUACCAGGGU | 92.2 nM | 12.1 nM | – | –

Sequence | apparent Kd [1] | apparent Kd [2] | apparent Kd [3] | apparent Kd [4]
AGGUUUGGAGAGAAGGGCUAAUGGGUUUCGUUUGAGGUAUUCGCAACAUGAGGAUCACCCAUGUAGCAGGAUAUCUCAAAACUA | 4.88 nM | 7.95 nM | – | –
UGUCGGAGCAGAGGAUAUUACAUGAGGAUCACCCAUGUAAAUGGAAUAAGCUGGAAACAGCAAUGUAAGAAGGCUGCUCCGACA | 70.2 nM | 619 nM | – | –
AAAACACAUGAGGAUCACCCAUGUAUCUGGACCAUAGGAUAUCCGCGCCCACUAGGGUAUGGAGAAGGGUGAGCCC | – | – | 161 nM | 122 nM
ACAUGAGGAUCACCCAUGUAGAAUGAAGAAGGUACGUUAUUGAUAUGCAGGAAGUGUCGGUGUUGUAAGGAUAUUCUAAUAAUU | – | – | 15.5 nM | 8.16 nM
GCAGCUAAUGCAGGAUAUCAGCACGUGUAGUGCUGAGAAGGGCACAUGAGGAUCACCCAUGUGAUCAAUUAAUUUUAAUGCUGC | 29 nM | 159 nM | – | –
CCUAUGUGAGGAUAUGUCUGGUCUUCUUUUAUUUUUUACAGACAGAAGGCACAUGAGGAUCACCCAUGUCAGAC | 23.2 nM | 64.7 nM | – | –
UUGCCUCAGAACAUGAGGAUCACCCAUGUGCUGCGGGCAACGUAGGAUAUGAUGGUAUGAUACCAUCAGAAGGAUGAUGGUACC | – | – | 5.96 nM | 5.33 nM
GCGAAGAUAGCAGGAUAUAUGUUUCCUACAUGAGGAUCACCCAUGUAGGUGAUCAGCCGAGAAAAGUAGAAGGGCUAUCUUUGC | – | – | 16.5 nM | 13.7 nM
AAAUAAACUAGCAAAAUUUCCUCACAUGAGGAUCACCCAUGUAAGGAUAUCUGUCCUAAAAGGACAGAGAAGGUACGUGCUAGG | 4.53 nM | 4.63 nM | – | –
GCAUGCUAUGUCAGGAUAUACCUCUGGAUACAUAGGUAGAAGGGACAUGAGGAUCACCCAUGUCCUAAACAUGC | 12.2 nM | 13.4 nM | – | –
GUUAAGGUAGGAUAUACGAUAAUAUAGGGUAGAAUUAUAACACAUGAGGAUCACCCAUGUAGAAGGACCAAUUG | 31.2 nM | 39.5 nM | – | –
UGGCCCGCCGGAGGAUAUCUACUCUGUGGUGCACUGCGUUUGCAAUACAUGAGGAUCACCCAUGUAGAGAAGGCCGAGGGCACA | – | 66.9 nM | – | –
GGUGCUCAAAGAGUACCAAUACGAACAUGAGGAUCACCCAUGUAGGAUAUGCUACUCAAAGAGUAGCAGAAGGACAUGUGCCUA | 16.4 nM | 116 nM | – | –
CCUCAGUCAGGAUAUAUCGCACCCAUGAAGUACAUAGGUUCAUAGAAGGGACAUGAGGAUCACCCAUGUCUAGA | 22 nM | 57 nM | – | –
CGUCGCUGUCGAGAGGAUAUGCGGUGAUGGACAUGAGGAUCACCCAUGUUAGCGAUAGUAUCACGGUAGAAGGCUCUUACGACUG | – | – | 32.9 nM | 25.3 nM
UGACGGAGCUGAGGAUAUAACAUGAGGAUCACCCAUGUAAGUCUCCAGGAAACUGGAGACAAUAGUUAGAAGGCAGCUCCGUCA | 14.6 nM | 19.4 nM | – | –
UGUUAAUAUCGAGGAUAUGUCUAGACACAUGAGGAUCACCCAUGUAUGUGUAUAGAAGGCGAUAUUAACAGCAUGUUACAUGCA | – | – | 36.9 nM | 16.9 nM
AGCGUACAAGCUAACAUGAGGAUCACCCAUGUGGACUCAUGCGAGGAUAUCGGGAAGGAGGAUUCCGAGAAGGUGCGGUGAGCC | – | – | 148 nM | 38.1 nM
AGUGUGUGGCAGGAUAUGCAAUUUGUAAGUAUUGCAGAAGGGUCUACAUGAGGAUCACCCAUGUGUGCGGUUGA | 721 nM | 477 nM | – | –
AAAAAGUGAGGAUAUACGAGGAGAAACAACAAACAAACAAAACAUGAGGAUCACCCAUGUAGAAGGCACAAAAA | 21.1 nM | 26.2 nM | – | –
GUCGUGAGACAGGAUAUCCAAUCUAAACACGAGGGAGAAGGGUCUACAUGAGGAUCACCCAUGUGGUCUCAAAA | 17.6 nM | 21.7 nM | – | –
CCAUAAUUGAUCCAUUUUUACAACAUGAGGAUCACCCAUGUGCAGGAUAUCGUGAAAGUUAAAUACGAGAAGGGCAAGAACUGC | 272 nM | 229 nM | – | –
AGCUACGUUUCGUAGCAGCUAGGUGAGGAUAUUCAAUUUUUCACAUGAGGAUCACCCAUGUAUGAAAAGAAGGCGCCUAGAAAG | – | – | 4.45 nM | 4.04 nM
UAGACCGAUGUUAGGAUAUCUGGUCGAGAAAGAAAAGAGAAGGAACAUGAGGAUCACCCAUGUACCCGGGUAAC | 15 nM | 19.2 nM | – | –
CGUCAGUGAGGAUAUGGUGUCGUUUACAUGAGGAUCACCCAUGUUUCAUGGGACUAGAGACUAGAAGGUACUGACG | 97.4 nM | 266 nM | – | –
CGUUCAGAGAACGAUACGAAUGGACAUGAGGAUCACCCAUGUAGAAGGACAACGGAAUAAACGUUGUAGGAUAUACAUUUAGUG | 53.7 nM | 134 nM | – | –
AGUGUGGGAGGAUAUACAUGAGGAUCACCCAUGUGAGUUGGCUCACAUGCUACGCUUCGUAGAAGGCCCAAAGA | 88.8 nM | 290 nM | – | –
